{"source": "ChEMBL document CHEMBL1157145", "about": "“Cytotoxic activity of proflavine diureas: synthesis, antitumor, evaluation and DNA binding properties of 1',1''-(acridin-3,6-diyl)-3',3''-dialkyldiureas” (Bioorg Med Chem, 2008)", "key": {"HCT-116 [1]": {"system": "HCT-116", "assay": "Cell cycle arrest in human HCT116 cells assessed as accumulation at S phase at 77 uM after 24 hrs", "assay_type": "functional", "procedure,_shortened": "(§1)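 Cells seeded at 8 · 10^5 per 60 mm dish, allowed to settle 24 h (37 °C, 5% CO2), then exposed to the drug for 24 or 48 h. Adherent plus floating cells (5 · 10^5) were fixed in cold 70% ethanol at −20 °C overnight, treated with RNase A (100 µg/mL) and stained with propidium iodide (20 µg/mL) in Vindelov's solution for 30 min at RT. Flow cytometry used 488 nm excitation, FL-2 at 585 ± 21 nm, and histograms were modelled for G0/G1, S and G2/M fractions.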"}, "HCT-116 [2]": {"system": "HCT-116", "assay": "Induction of DNA fragmentation in human HCT116 cells after 48 hrs", "assay_type": "functional, cell-based", "procedure,_shortened": "(§2)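 HCT-116 cells were treated for 24 or 48 h. Adherent and floating cells (5 × 10^5) were pooled, fixed in cold 70% ethanol and held overnight at −20 °C. Samples were treated with RNase A (100 µg/mL) and stained with propidium iodide (20 µg/mL) in Vindelov's solution for 30 min at RT. Flow cytometry used 488 nm excitation with emission at 585 nm. Subdiploid (subG0/G1) particles were scored on a logarithmic scale, with debris gated out on FSC × SSC.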"}, "HCT-116 [3]": {"system": "HCT-116", "assay": "Cell cycle arrest in human HCT116 cells assessed as accumulation at G2/M phase at 77 uM after 24 hrs", "assay_type": "functional", "procedure,_shortened": "as §1"}, "HCT-116 [4]": {"system": "HCT-116", "assay": "Induction of apoptosis in human HCT116 cells at 77 uM after 24 hrs", "assay_type": "functional", "procedure,_shortened": "(§3)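 After 24 or 48 h of drug exposure, all cells were collected, combining trypsinised adherent cells with floating cells from the medium. Cells (1 × 10^6) were fixed in cold 70% ethanol overnight at −20 °C and stained with DAPI (10 µg/mL) for 30 min in the dark at RT. Under fluorescence microscopy, 300 cells per sample were scored, with condensed or fragmented nuclei counted as apoptotic.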"}, "HCT-116 [5]": {"system": "HCT-116", "assay": "Cytotoxicity against human HCT116 cells after 48 hrs by MTT assay", "assay_type": "functional, cell-based", "conditions": "HCT-116, 48 h"}, "HCT-116 [6]": {"system": "HCT-116", "assay": "Induction of apoptosis in human HCT116 cells at 77 uM after 48 hrs", "assay_type": "functional", "procedure,_shortened": "as §3"}, "HeLa [7]": {"system": "HeLa", "assay": "Cell cycle arrest in human HeLa cells assessed as accumulation at G0/G1 phase at 5.50 uM after 24 hrs", "assay_type": "functional", "procedure,_shortened": "as §1"}, "DNA [8]": {"system": "DNA", "assay": "Binding affinity to calf thymus DNA at 4 uM by fluorescence spectrophotometric titration", "assay_type": "nucleic-acid assay", "conditions": "Bos taurus", "procedure,_shortened": "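ctDNA sonicated in TE buffer, concentration taken from A260 and given in base pairs. Compound (4 µM) in 0.01 M Tris, pH 7.4, 25 °C titrated with ctDNA (0–55 µM bp) until spectra stopped changing. Excitation 424 nm, slit widths 10 nm; binding constant derived from the change in emission.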"}, "HCT-116 [9]": {"system": "HCT-116", "assay": "Antiproliferative activity against human HCT116 cells assessed as decrease in total cell population at 77 uM after 48 hrs", "assay_type": "functional", "parameters": "scale not given: the % may be the effect or the level left", "procedure,_shortened": "(§4)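 Cells seeded (8 · 10^5 per 60 mm dish), allowed to settle 24 h at 37 °C, 5% CO2, then treated with a single concentration for 24 or 48 h. Adherent and floating cells counted by Coulter counter. Total cell number given as % of untreated control; floating cells as % of total cell number.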"}, "HCT-116 [10]": {"system": "HCT-116", "assay": "Cell cycle arrest in human HCT116 cells assessed as accumulation at G0/G1 phase at 77 uM after 48 hrs", "assay_type": "functional", "procedure,_shortened": "as §1"}, "HCT-116 [11]": {"system": "HCT-116", "assay": "Cytotoxicity against human HCT116 cells after 72 hrs by MTT assay", "assay_type": "functional, cell-based", "conditions": "Homo sapiens, HCT-116, 72 h"}, "HCT-116 [12]": {"system": "HCT-116", "assay": "Antiproliferative activity against human HCT116 cells assessed as decrease in total cell population at 77 uM after 24 hrs", "assay_type": "functional", "parameters": "scale not given: the % may be the effect or the level left", "procedure,_shortened": "as §4"}, "HCT-116 [13]": {"system": "HCT-116", "assay": "Antiproliferative activity against human HCT116 cells assessed as increase of floating cells in total cell population at 77 uM after 48 hrs", "assay_type": "functional", "procedure,_shortened": "as §4"}, "HeLa [14]": {"system": "HeLa", "assay": "Cell cycle arrest in human HeLa cells assessed as accumulation at G2/M phase at 5.50 uM after 48 hrs", "assay_type": "functional", "procedure,_shortened": "as §1"}, "HeLa [15]": {"system": "HeLa", "assay": "Antiproliferative activity against human HeLa cells assessed as decrease in total cell population at 5.50 uM after 48 hrs", "assay_type": "functional", "parameters": "scale not given: the % may be the effect or the level left", "procedure,_shortened": "as §4"}, "HeLa [16]": {"system": "HeLa", "assay": "Induction of apoptosis in human HeLa cells at 5.50 uM after 48 hrs", "assay_type": "functional", "procedure,_shortened": "as §3"}, "HeLa [17]": {"system": "HeLa", "assay": "Cytotoxicity against human HeLa cells after 72 hrs by MTT assay", "assay_type": "functional, cell-based"}, "HeLa [18]": {"system": "HeLa", "assay": "Antiproliferative activity against human HeLa cells assessed as increase of floating cells in total cell population at 5.50 uM after 48 hrs", "assay_type": "functional", "procedure,_shortened": "as §4"}, "HeLa [19]": {"system": "HeLa", "assay": "Antiproliferative activity against human HeLa cells assessed as decrease in total cell population at 5.50 uM after 24 hrs", "assay_type": "functional", "parameters": "scale not given: the % may be the effect or the level left", "procedure,_shortened": "as §4"}, "HCT-116 [20]": {"system": "HCT-116", "assay": "Antiproliferative activity against human HCT116 cells assessed as increase of floating cells in total cell population at 77 uM after 24 hrs", "assay_type": "functional", "procedure,_shortened": "as §4"}, "HeLa [21]": {"system": "HeLa", "assay": "Cytotoxicity against human HeLa cells after 48 hrs by MTT assay", "assay_type": "functional, cell-based"}, "HeLa [22]": {"system": "HeLa", "assay": "Cell cycle arrest in human HeLa cells assessed as accumulation at S phase at 5.50 uM after 48 hrs", "assay_type": "functional", "procedure,_shortened": "as §1"}, "DNA [23]": {"system": "DNA", "assay": "Binding affinity to calf thymus DNA at 50 uM by circular dichroism spectrophotometric titration", "assay_type": "nucleic-acid assay", "conditions": "Bos taurus"}, "HeLa [24]": {"system": "HeLa", "assay": "Cell cycle arrest in human HeLa cells assessed as accumulation at G0/G1 phase at 5.50 uM after 48 hrs", "assay_type": "functional", "procedure,_shortened": "as §1"}, "HCT-116 [25]": {"system": "HCT-116", "assay": "Cell cycle arrest in human HCT116 cells assessed as accumulation at G0/G1 phase at 77 uM after 24 hrs", "assay_type": "functional", "procedure,_shortened": "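Adherent plus floating cells (5 · 10^5) collected 24 or 48 h after treatment, fixed in cold 70% ethanol at −20 °C overnight, washed in PBS. RNase A (100 µg/mL) and propidium iodide (20 µg/mL) in Vindelov's solution, 30 min at RT. Flow cytometry with 488 nm excitation, emission 585 ± 21 nm; % cells per cycle phase from DNA content histograms.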"}, "HeLa [26]": {"system": "HeLa", "assay": "Cell cycle arrest in human HeLa cells assessed as accumulation at S phase at 5.50 uM after 24 hrs", "assay_type": "functional", "procedure,_shortened": "as §1"}, "HCT-116 [27]": {"system": "HCT-116", "assay": "Cell cycle arrest in human HCT116 cells assessed as accumulation at S phase at 77 uM after 48 hrs", "assay_type": "functional", "procedure,_shortened": "as §1"}, "HeLa [28]": {"system": "HeLa", "assay": "Cell cycle arrest in human HeLa cells assessed as accumulation at G2/M phase at 5.50 uM after 24 hrs", "assay_type": "functional", "procedure,_shortened": "as §1"}, "HCT-116 [29]": {"system": "HCT-116", "assay": "Induction of DNA fragmentation in human HCT116 cells after 24 hrs", "assay_type": "functional, cell-based", "procedure,_shortened": "as §2"}, "HeLa [30]": {"system": "HeLa", "assay": "Antiproliferative activity against human HeLa cells assessed as increase of floating cells in total cell population at 5.50 uM after 24 hrs", "assay_type": "functional", "procedure,_shortened": "as §4"}, "HCT-116 [31]": {"system": "HCT-116", "assay": "Cell cycle arrest in human HCT116 cells assessed as accumulation at G2/M phase at 77 uM after 48 hrs", "assay_type": "functional", "procedure,_shortened": "as §1"}}, "note": "Calls of active or inactive are those of the source. No cut-off for these calls is given here.", "data": [{"smiles": "CCCCNC(=O)Nc1ccc2cc3ccc(NC(=O)NCCCC)cc3nc2c1.Cl", "values": [{"measurement": "Activity", "setting": "HCT-116 [1]", "result": 22.52, "unit": "%"}, {"measurement": "Activity", "setting": "HCT-116 [2]", "result": "Active"}, {"measurement": "Activity", "setting": "HCT-116 [3]", "result": 37.51, "unit": "%"}, {"measurement": "Activity", "setting": "HCT-116 [4]", "result": 9.67, "unit": "%"}, {"measurement": "IC50", "setting": "HCT-116 [5]", "result": 77, "unit": "µM"}, {"measurement": "Activity", "setting": "HCT-116 [6]", "result": 3.89, "unit": "%"}, {"measurement": "Activity", "setting": "HeLa [7]", "result": 61.17, "unit": "%"}, {"measurement": "K", "setting": "DNA [8]", "result": 2.4, "unit": "×10⁵ /M"}, {"measurement": "Activity", "setting": "HCT-116 [9]", "result": 27.58, "unit": "%"}, {"measurement": "Activity", "setting": "HCT-116 [10]", "result": 43.91, "unit": "%"}, {"measurement": "IC50", "setting": "HCT-116 [11]", "result": 43.9, "unit": "µM"}, {"measurement": "Activity", "setting": "HCT-116 [12]", "result": 47.4, "unit": "%"}, {"measurement": "Activity", "setting": "HCT-116 [13]", "result": 33.41, "unit": "%"}, {"measurement": "Activity", "setting": "HeLa [14]", "result": 9.6, "unit": "%"}, {"measurement": "Activity", "setting": "HeLa [15]", "result": 96.5, "unit": "%"}, {"measurement": "Activity", "setting": "HeLa [16]", "result": 0.44, "unit": "%"}, {"measurement": "IC50", "setting": "HeLa [17]", "result": 11.5, "unit": "µM"}, {"measurement": "Activity", "setting": "HeLa [18]", "result": 3.93, "unit": "%"}, {"measurement": "Activity", "setting": "HeLa [19]", "result": 92.75, "unit": "%"}, {"measurement": "Activity", "setting": "HCT-116 [20]", "result": 51.08, "unit": "%"}, {"measurement": "IC50", "setting": "HeLa [21]", "result": 5.41, "unit": "µM"}, {"measurement": "Activity", "setting": "HeLa [22]", "result": 15.5, "unit": "%"}, {"measurement": "Activity", "setting": "DNA [23]", "result": "Active"}, {"measurement": "Activity", "setting": "HeLa [24]", "result": 74.91, "unit": "%"}, {"measurement": "Activity", "setting": "HCT-116 [25]", "result": 39.97, "unit": "%"}, {"measurement": "Activity", "setting": "HeLa [26]", "result": 24.95, "unit": "%"}, {"measurement": "Activity", "setting": "HCT-116 [27]", "result": 27.24, "unit": "%"}, {"measurement": "Activity", "setting": "HeLa [28]", "result": 13.88, "unit": "%"}, {"measurement": "Activity", "setting": "HCT-116 [29]", "result": "Active"}, {"measurement": "Activity", "setting": "HeLa [30]", "result": 4.03, "unit": "%"}, {"measurement": "Activity", "setting": "HCT-116 [31]", "result": 28.85, "unit": "%"}]}]}
